Assay results as given in ChEMBL document CHEMBL4251593, “Nontoxic combretafuranone analogues with high in vitro antibacterial activity” (Eur J Med Chem, 2018).
In brackets after ≈: the same amount, converted by molar mass.

Assays:
TERT-RPE1 [1] = assay: Cytotoxicity against human RPE1 cells assessed as reduction in cell viability after 48 hrs by ATPlite-based luminescent assay; conditions: RPE-1, 48 h
Outline: (§1)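 Cells were grown […] with 10% FBS, glutamax, NEAA and pen/strep at 37 °C, 5% CO2. Media were DMEM for RPE-1, HepG2 and BJ (BJ plus 10 ng/ml bFGF), F-12K for PC3, and IMDM for K562/HL-60. Cells were seeded at 500 per well and dosed from DMSO at 12 concentrations, 40 µM to 1 nM, in triplicate. After 48 h, intracellular ATP was read by luminescence. ED50 was obtained by variable-slope nonlinear regression.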

BJ = assay: Cytotoxicity against human BJ cells assessed as reduction in cell viability after 48 hrs by ATPlite-based luminescent assay; outline: as §1
K562 [2] = assay: Cytotoxicity against human K562 cells assessed as reduction in cell viability after 48 hrs by ATPlite-based luminescent assay; conditions: K562, 48 h; outline: as §1
HL-60 [3] = assay: Cytotoxicity against human HL60 cells assessed as reduction in cell viability after 48 hrs by ATPlite-based luminescent assay; conditions: HL-60, 48 h; outline: as §1
PC-3 [4] = assay: Cytotoxicity against human PC3 cells assessed as reduction in cell viability after 48 hrs by ATPlite-based luminescent assay; conditions: PC-3, 48 h; outline: as §1
MCF7 = assay: Cytotoxicity against human MCF7 cells assessed as reduction in cell viability after 48 hrs by ATPlite-based luminescent assay; conditions: MCF7, 48 h
HepG2 [5] = assay: Cytotoxicity against human HepG2 cells assessed as reduction in cell viability after 48 hrs by ATPlite-based luminescent assay; conditions: HepG2, 48 h; outline: as §1
TERT-RPE1 [6] = assay: Induction of apoptosis in human RPE1 cells assessed as caspase 3/7 activity after 24 hrs by caspase-glo luminescent assay; format: cell-based; conditions: RPE-1, 24 h
Outline: (§2)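 Cells were seeded at 500 per well in their growth media and exposed to 12 concentrations from 40 µM to 1 nM, delivered from DMSO, in triplicate. After 24 h, caspase-3/7 activity was read by Caspase-Glo luminescence. Data were normalized and ED50 was fitted by variable-slope nonlinear regression.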

K562 [7] = assay: Induction of apoptosis in human K562 cells assessed as caspase 3/7 activity after 24 hrs by caspase-glo luminescent assay; format: cell-based; conditions: K562, 24 h; outline: as §2
HL-60 [8] = assay: Induction of apoptosis in human HL60 cells assessed as caspase 3/7 activity after 24 hrs by caspase-glo luminescent assay; format: cell-based; conditions: HL-60, 24 h; outline: as §2
PC-3 [9] = assay: Induction of apoptosis in human PC3 cells assessed as caspase 3/7 activity after 24 hrs by caspase-glo luminescent assay; format: cell-based; conditions: PC-3, 24 h; outline: as §2
HepG2 [10] = assay: Induction of apoptosis in human HepG2 cells assessed as caspase 3/7 activity after 24 hrs by caspase-glo luminescent assay; format: cell-based; conditions: HepG2, 24 h; outline: as §2
Staphylococcus aureus [11] = assay: Antibacterial activity against Staphylococcus aureus ATCC 6538 after 24 hrs by microdilution assay; format: functional; conditions: ATCC 6538, 24 h
Staphylococcus aureus [12] = assay: Antibacterial activity against methicillin-resistant Staphylococcus aureus HK5996/08 clinical isolate after 24 hrs by microdilution assay; format: functional; conditions: HK5996/08, 24 h
[13] = test system: Staphylococcus epidermidis; assay: Antibacterial activity against Staphylococcus epidermidis HK6966/08 clinical isolate after 24 hrs by microdilution assay; format: functional; conditions: HK6966/08, 24 h
Enterococcus sp. [14] = assay: Antibacterial activity against Enterococcus sp. HK14365/08 clinical isolate after 24 hrs by microdilution assay; format: functional; conditions: HK14365/08, 24 h
Escherichia coli [15] = assay: Antibacterial activity against Escherichia coli ATCC 8739 after 24 hrs by microdilution assay; format: functional; conditions: ATCC 8739, 24 h
Outline: (§3)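 Broth microdilution in Mueller-Hinton medium buffered to pH 7.4 (±0.2), with DMSO as diluent at no more than 2% final. Compounds were tested as 2-fold serial dilutions from 2000 to 0.488 µmol/l. The inoculum was 0.5 McFarland (1.5×10^8 cfu/ml). Plates were held at 37 °C and read visually at 24 and 48 h. MIC was taken as 95% growth inhibition versus control, determined twice in duplicate.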

Klebsiella pneumoniae [16] = assay: Antibacterial activity against Klebsiella pneumoniae HK11750/08 clinical isolate after 24 hrs by microdilution assay; format: functional; conditions: HK11750/08, 24 h
Klebsiella pneumoniae [17] = assay: Antibacterial activity against Klebsiella pneumoniae HK14368/08 clinical isolate after 24 hrs by microdilution assay; format: functional; conditions: HK14368/08, 24 h
Pseudomonas aeruginosa [18] = assay: Antibacterial activity against Pseudomonas aeruginosa ATCC 9027 after 24 hrs by microdilution assay; format: functional; conditions: ATCC 9027, 24 h; outline: as §3
Staphylococcus aureus [19] = assay: Antibacterial activity against Staphylococcus aureus ATCC 6538 after 48 hrs by microdilution assay; format: functional; conditions: ATCC 6538, 48 h
Staphylococcus aureus [20] = assay: Antibacterial activity against methicillin-resistant Staphylococcus aureus HK5996/08 clinical isolate after 48 hrs by microdilution assay; format: functional; conditions: HK5996/08, 48 h
[21] = test system: Staphylococcus epidermidis; assay: Antibacterial activity against Staphylococcus epidermidis HK6966/08 clinical isolate after 48 hrs by microdilution assay; format: functional; conditions: HK6966/08, 48 h
Enterococcus sp. [22] = assay: Antibacterial activity against Enterococcus sp. HK14365/08 clinical isolate after 48 hrs by microdilution assay; format: functional; conditions: HK14365/08, 48 h
Escherichia coli [23] = assay: Antibacterial activity against Escherichia coli ATCC 8739 after 48 hrs by microdilution assay; format: functional; conditions: ATCC 8739, 48 h; outline: as §3
Klebsiella pneumoniae [24] = assay: Antibacterial activity against Klebsiella pneumoniae HK11750/08 clinical isolate after 48 hrs by microdilution assay; format: functional; conditions: HK11750/08, 48 h
Klebsiella pneumoniae [25] = assay: Antibacterial activity against Klebsiella pneumoniae HK14368/08 clinical isolate after 48 hrs by microdilution assay; format: functional; conditions: HK14368/08, 48 h
Pseudomonas aeruginosa [26] = assay: Antibacterial activity against Pseudomonas aeruginosa ATCC 9027 after 48 hrs by microdilution assay; format: functional; conditions: ATCC 9027, 48 h; outline: as §3

SMILES	IC50 (TERT-RPE1 [1]) [nM]	IC50 (BJ) [nM]	IC50 (K562 [2]) [nM]	IC50 (HL-60 [3]) [nM]	IC50 (PC-3 [4]) [nM]	IC50 (MCF7) [nM]	IC50 (HepG2 [5]) [nM]	IC50 (TERT-RPE1 [6]) [nM]	IC50 (K562 [7]) [nM]	IC50 (HL-60 [8]) [nM]	IC50 (PC-3 [9]) [nM]	IC50 (HepG2 [10]) [nM]	MIC95 (Staphylococcus aureus [11]) [µM]	MIC95 (Staphylococcus aureus [12]) [µM]	MIC95 [13] [µM]	MIC95 (Enterococcus sp. [14]) [µM]	MIC95 (Escherichia coli [15]) [µM]	MIC95 (Klebsiella pneumoniae [16]) [µM]	MIC95 (Klebsiella pneumoniae [17]) [µM]	MIC95 (Pseudomonas aeruginosa [18]) [µM]	also measured
O=C1OCC(c2ccc(C(F)(F)F)cc2)=C1c1c[nH]c2ccccc12	870	> 40000	260	670	> 40000	> 40000	> 40000	1540	> 40000	2940	> 40000	> 40000	> 125	> 125	> 125	> 125	> 125	> 125	> 125	> 125	MIC95 (Staphylococcus aureus [19]): > 125 µM; MIC95 (Staphylococcus aureus [20]): > 125 µM; MIC95 [21]: > 125 µM; MIC95 (Enterococcus sp. [22]): > 125 µM; MIC95 (Escherichia coli [23]): > 125 µM; MIC95 (Klebsiella pneumoniae [24]): > 125 µM; MIC95 (Klebsiella pneumoniae [25]): > 125 µM; MIC95 (Pseudomonas aeruginosa [26]): > 125 µM
Cc1ccc(C2=C(c3cccc(C(F)(F)F)c3)C(=O)OC2)cc1	1330	> 40000	290	660	> 40000	19100	> 40000	> 40000	310	2660	> 40000	> 40000	31.2 (≈ 9.95 µg/mL)	31.2 (≈ 9.95 µg/mL)	15.6 (≈ 4.97 µg/mL)	> 500	> 500	> 500	> 500	> 500	MIC95 (Staphylococcus aureus [19]): 31.2 µM (≈ 9.95 µg/mL); MIC95 (Staphylococcus aureus [20]): 31.2 µM (≈ 9.95 µg/mL); MIC95 [21]: 15.6 µM (≈ 4.97 µg/mL); MIC95 (Enterococcus sp. [22]): > 500 µM; MIC95 (Escherichia coli [23]): > 500 µM; MIC95 (Klebsiella pneumoniae [24]): > 500 µM; MIC95 (Klebsiella pneumoniae [25]): > 500 µM; MIC95 (Pseudomonas aeruginosa [26]): > 500 µM
